Series [1] addresses Virion infectivity factor (Human immunodeficiency virus type 1 group M subtype B (isolate NY5)(HIV-1)) (UniProt P12504). Description: Antagonist activity against HIV-1 Vif in human MT4 cells assessed as inhibition of viral infection at 50 uM measured after 16 hrs by cell-based assay. The note with it: Human immunodeficiency virus 1. The method in brief:
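Antiviral activity was measured against wild-type HIV-1 in permissive MT-4 cells as a Vif-specificity counter-screen. RN-18 was the positive control, and cells cultured without inhibitor were the negative control. "No activity" means no inhibition at 50 µM.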

The subject of another series is HeLa. Put plainly: Cytotoxicity against human HeLa cells at 50 uM measured after 16 hrs by MTS assay relative to DMSO control. The class given is cell-based. In general terms: Tetrazolium assays rely on reduction of a dye to a coloured formazan, in cell work by metabolically active cells.
Series [2] addresses Virion infectivity factor (Human immunodeficiency virus type 1 group M subtype B (isolate NY5)(HIV-1)) (UniProt P12504). Description: Antagonist activity against HIV-1 Vif in human H9 cells expressing A3G assessed as inhibition of viral replication by reverse transcriptase assay relative to vehicle-treated control. The class given is cell-based. The note with it: Human immunodeficiency virus 1. In outline:
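Antiviral activity was measured against wild-type HIV-1 in non-permissive (A3G-expressing) H9 cells and reported as IC50. RN-18 was the positive control, and cells cultured without inhibitor were the negative control. Selected compounds were tested across doses, and MTS cell viability was checked in parallel at 50 µM.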

Series [3] shares this target. Put plainly: Antagonist activity against HIV-1 GFP-tagged Vif in human HEK293FT cells co-expressing HA-tagged A3G assessed as upregulation of A3G levels at 50 uM measured after 16 hrs by immunoblotting method. The note with it: Human immunodeficiency virus 1. It counts as cell-based. The method in brief:
(§1)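 HEK293FT cells co-expressing HA-tagged A3G and either GFP-tagged Vif or Vif were incubated with or without compound (50 µM) for 16 h. Cell extracts were immunoblotted with anti-HA (A3G), anti-GFP (Vif) and anti-GAPDH antibodies. Untreated cells served as the comparison, and choline chloride was included as a negative control in the triazole series.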

The target is the same in series [4]. Description: Antagonist activity against HIV-1 GFP-tagged Vif in human HEK293FT cells co-expressing HA-tagged A3G assessed as downregulation of Vif expression expression at 50 uM measured after 16 hrs by immunoblotting method. The class given is cell-based. The note with it: Human immunodeficiency virus 1. The method in brief: as §1
Background: A western blot detects proteins with antibodies after separation by electrophoresis.

Activity calls are given as the source filed them. Unless noted, the calls are words filed in the database; no cut-off is given here.

Virion infectivity factor (Human immunodeficiency virus type 1 group M subtype B (isolate NY5)(HIV-1)), sequence (P12504 whole entry): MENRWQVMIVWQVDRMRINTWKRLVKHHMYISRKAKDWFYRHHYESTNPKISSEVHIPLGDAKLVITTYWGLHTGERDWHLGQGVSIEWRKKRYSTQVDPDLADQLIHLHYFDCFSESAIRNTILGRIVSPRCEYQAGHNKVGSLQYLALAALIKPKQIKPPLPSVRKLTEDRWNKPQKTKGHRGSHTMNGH

With `COc1cccc(F)c1-n1cc(-c2ccccc2S(=O)(=O)c2ccc([N+](=O)[O-])cc2)nn1`, the result in series [1] was inactive.

On to `COc1cccc(F)c1-n1cc(-c2ccccc2Sc2ccc(C(F)(F)F)cc2)nn1`, for which the outcome in series [1] was inactive. As to `COc1cccc(-n2cc(-c3ccccc3S(=O)(=O)c3ccc(N)cc3)nn2)c1OC`, the result in series [1] was inactive. On to `COC(=O)c1ccc(Sc2ccccc2-c2cn(-c3c(F)cccc3OC)nn2)cc1`, for which, in series [1], the outcome was inactive. On the same count and under the same terms, under `COc1ccc(Sc2ccccc2-c2cn(-c3c(F)cccc3OC)nn2)cc1` stands “inactive”.

Regarding `COc1cccc(F)c1-n1cc(-c2ccccc2Sc2ccc([N+](=O)[O-])cc2)nn1`, the result in series [1] was inactive. As for `COc1ccccc1-n1cc(-c2ccccc2Sc2ccc(N)cc2)nn1`, the outcome in series [1] was inactive. Regarding `COc1cccc(F)c1-n1cc(-c2ccccc2Sc2ccc(N)cc2)nn1`, the result in series [1] was inactive. Still for that read-out and setting: the result for `COc1ccc(Sc2ccccc2-c2cn(-c3cccc(OC)c3OC)nn2)cc1` reads “inactive”. With `COc1ccc(-n2cc(-c3ccccc3Sc3ccc(N)cc3)nn2)c(OC)c1`, in series [1], the result was inactive. Regarding `COc1ccc(-n2cc(-c3ccccc3S(=O)(=O)c3ccc([N+](=O)[O-])cc3)nn2)c(OC)c1`, the outcome in series [1] was inactive. For the molecule `COc1ccc(OC)c(-n2cc(-c3ccccc3Sc3ccc(C(=O)O)cc3)nn2)c1`, in series [1], the outcome was inactive. As to `COc1ccc(S(=O)(=O)c2ccccc2-c2cn(-c3ccc(OC)cc3OC)nn2)cc1`, in series [1], the result was inactive. Consider `COC(=O)c1ccc(S(=O)(=O)c2ccccc2-c2cn(-c3c(OC)cccc3OC)nn2)cc1`, for which the result in series [1] was inactive.

Consider `COC(=O)c1ccc(Sc2ccccc2-c2cn(-c3ccccc3OC)nn2)cc1`, for which, in series [1], the outcome was inactive. `COC(=O)c1ccc(Sc2ccccc2-c2cn(-c3cccc(OC)c3OC)nn2)cc1`: the outcome in series [1] was inactive. In addition, in the series on HeLa, the Activity entry was “Non-Toxic”. For the same molecule, in series [2], the inhibition entry was “Dose-dependent effect”. In the case of `COc1ccc(S(=O)(=O)c2ccccc2-c2cn(-c3ccccc3OC)nn2)cc1`, in series [1], the outcome was inactive. For `COc1ccc(Sc2ccccc2-c2cn(-c3ccc(OC)cc3OC)nn2)cc1`, the result in series [1] was inactive. As for `COc1ccc(-n2cc(-c3ccccc3S(=O)(=O)c3ccc(C(F)(F)F)cc3)nn2)c(OC)c1`, the result in series [1] was inactive. For the molecule `COc1ccc(Sc2ccccc2-c2cn(-c3cc(OC)ccc3OC)nn2)cc1`, in series [1], the outcome was inactive. In the case of `COc1ccccc1-n1cc(-c2ccccc2Sc2ccc(C(=O)O)cc2)nn1`, the outcome in series [1] was inactive.

Take `COC(=O)c1ccc(S(=O)(=O)c2ccccc2-c2cn(-c3cccc(OC)c3OC)nn2)cc1`: in series [1], the outcome was inactive. In the case of `COc1cccc(F)c1-n1cc(-c2ccccc2S(=O)(=O)c2ccc(C(=O)O)cc2)nn1`, the outcome in series [1] was inactive. With `COc1cccc(-n2cc(-c3ccccc3Sc3ccc(C(=O)O)cc3)nn2)c1OC`, the outcome in series [1] was inactive. On the same count and under the same terms, under `COc1cccc(-n2cc(-c3ccccc3Sc3ccc(C(F)(F)F)cc3)nn2)c1OC` stands “inactive”. Turning to `COc1ccc(OC)c(-n2cc(-c3ccccc3S(=O)(=O)c3ccc(C(=O)O)cc3)nn2)c1`, the result in series [1] was inactive. Further, the outcome in series [3] and in series [4] was Active. `COc1ccccc1-n1cc(-c2ccccc2S(=O)(=O)c2ccc([N+](=O)[O-])cc2)nn1`: in series [1], the outcome was inactive.

As for `COc1ccccc1-n1cc(-c2ccccc2S(=O)(=O)c2ccc(N)cc2)nn1`, in series [1], the result was inactive. For the same molecule, the outcome in series [3] and in series [4] was Active. On to `COC(=O)c1ccc(Sc2ccccc2-c2cn(-c3ccc(OC)cc3OC)nn2)cc1`, for which the result in series [1] was inactive. Besides, in the series with HeLa, the Activity result is reported as “Non-Toxic”. For the same molecule, the inhibition entry in series [2] is “Dose-dependent effect”. `COC(=O)c1ccc(S(=O)(=O)c2ccccc2-c2cn(-c3cc(OC)ccc3OC)nn2)cc1`: in series [1], the result was inactive. For `COc1ccc(-n2cc(-c3ccccc3Sc3ccc(C(F)(F)F)cc3)nn2)c(OC)c1`, in series [1], the result was inactive.

As to `COc1ccc(-n2cc(-c3ccccc3S(=O)(=O)c3ccc(C(=O)O)cc3)nn2)c(OC)c1`, the result in series [1] was inactive. As to `COc1cccc(OC)c1-n1cc(-c2ccccc2S(=O)(=O)c2ccc(C(F)(F)F)cc2)nn1`, in series [1], the result was inactive. For the molecule `COc1cccc(OC)c1-n1cc(-c2ccccc2S(=O)(=O)c2ccc(C(=O)O)cc2)nn1`, the result in series [1] was inactive. As to `COc1cccc(OC)c1-n1cc(-c2ccccc2Sc2ccc([N+](=O)[O-])cc2)nn1`, the outcome in series [1] was inactive. `COc1ccc(OC)c(-n2cc(-c3ccccc3S(=O)(=O)c3ccc(C(F)(F)F)cc3)nn2)c1`: the outcome in series [1] was inactive. In the case of `COc1cccc(OC)c1-n1cc(-c2ccccc2Sc2ccc(C(F)(F)F)cc2)nn1`, the outcome in series [1] was inactive. As for `COc1cccc(F)c1-n1cc(-c2ccccc2S(=O)(=O)c2ccc(C(F)(F)F)cc2)nn1`, the result in series [1] was inactive. On to `COc1ccc(-n2cc(-c3ccccc3Sc3ccc(C(=O)O)cc3)nn2)c(OC)c1`, for which, in series [1], the result was inactive. In the case of `COc1cccc(-n2cc(-c3ccccc3S(=O)(=O)c3ccc(C(F)(F)F)cc3)nn2)c1OC`, the result in series [1] was inactive. Turning to `COc1ccc(-n2cc(-c3ccccc3S(=O)(=O)c3ccc(N)cc3)nn2)c(OC)c1`, the outcome in series [1] was inactive. For the molecule `COc1ccc(Sc2ccccc2-c2cn(-c3c(OC)cccc3OC)nn2)cc1`, in series [1], the outcome was inactive. For the molecule `COc1ccccc1-n1nncc1-c1ccccc1Sc1ccc([N+](=O)[O-])cc1`, the result in series [3] and in series [4] was Active. Take `COc1ccc(-n2cc(-c3ccccc3Sc3ccc([N+](=O)[O-])cc3)nn2)c(OC)c1`: the result in series [1] was inactive. Consider `COc1cccc(F)c1-n1cc(-c2ccccc2S(=O)(=O)c2ccc(N)cc2)nn1`, for which, in series [1], the outcome was inactive. For `COc1ccc(OC)c(-n2cc(-c3ccccc3Sc3ccc(C(F)(F)F)cc3)nn2)c1`, the result in series [1] was inactive. As to `COC(=O)c1ccc(S(=O)(=O)c2ccccc2-c2cn(-c3ccccc3OC)nn2)cc1`, the result in series [1] was inactive. In the case of `COc1ccccc1-n1cc(-c2ccccc2S(=O)(=O)c2ccc(C(=O)O)cc2)nn1`, the result in series [1] was inactive. Further, the result in series [3] and in series [4] was Active. Turning to `COc1cccc(F)c1-n1cc(-c2ccccc2Sc2ccc(C(=O)O)cc2)nn1`, the outcome in series [1] was inactive. Still for that read-out and setting: the result for `COc1cccc(OC)c1-n1cc(-c2ccccc2Sc2ccc(C(=O)O)cc2)nn1` reads “inactive”; that for `COc1cccc(-n2cc(-c3ccccc3S(=O)(=O)c3ccc(C(=O)O)cc3)nn2)c1OC`, “inactive”; that for `COC(=O)c1ccc(S(=O)(=O)c2ccccc2-c2cn(-c3ccc(OC)cc3OC)nn2)cc1`, “inactive”. As to `COc1ccccc1-n1cc(-c2ccccc2S(=O)(=O)c2ccc(C(F)(F)F)cc2)nn1`, the result in series [1] was inactive.

`COc1ccc(S(=O)(=O)c2ccccc2-c2cn(-c3cccc(OC)c3OC)nn2)cc1`: the result in series [1] was inactive.

With `COc1ccc(Sc2ccccc2-c2cn(-c3ccccc3OC)nn2)cc1`, the result in series [1] was inactive. Same read-out and setting: the result for `COc1cccc(-n2cc(-c3ccccc3S(=O)(=O)c3ccc([N+](=O)[O-])cc3)nn2)c1OC` reads “inactive”. As for `COc1ccc(S(=O)(=O)c2ccccc2-c2cn(-c3cc(OC)ccc3OC)nn2)cc1`, the outcome in series [1] was inactive.

Consider `COc1ccc(S(=O)(=O)c2ccccc2-c2cn(-c3c(OC)cccc3OC)nn2)cc1`, for which the result in series [1] was inactive. On the same count and under the same terms, under `COc1ccc(S(=O)(=O)c2ccccc2-c2cn(-c3c(F)cccc3OC)nn2)cc1` stands “inactive”. Regarding `COc1cccc(-n2cc(-c3ccccc3Sc3ccc(N)cc3)nn2)c1OC`, the outcome in series [1] was inactive. On to `COC(=O)c1ccc(Sc2ccccc2-c2cn(-c3cc(OC)ccc3OC)nn2)cc1`, for which the result in series [1] was inactive. Also, the result in series [3] and in series [4] was Active.

On to `COC(=O)c1ccc(S(=O)(=O)c2ccccc2-c2cn(-c3c(F)cccc3OC)nn2)cc1`, for which the outcome in series [1] was inactive. As for `COc1ccccc1-c1nnc(-c2ccccc2Sc2ccc([N+](=O)[O-])cc2)o1`, the outcome in series [3] and in series [4] was Active. As to `COc1ccc(OC)c(-n2cc(-c3ccccc3Sc3ccc(N)cc3)nn2)c1`, in series [1], the result was inactive. Same read-out and setting: under `COc1cccc(OC)c1-n1cc(-c2ccccc2S(=O)(=O)c2ccc(N)cc2)nn1` stands “inactive”; under `COc1cccc(OC)c1-n1cc(-c2ccccc2Sc2ccc(N)cc2)nn1`, “inactive”; under `COc1cccc(OC)c1-n1cc(-c2ccccc2S(=O)(=O)c2ccc([N+](=O)[O-])cc2)nn1`, “inactive”.
